Data as given in ChEMBL document CHEMBL1146867, “Novel antibacterial class: a series of tetracyclic derivatives” (J Med Chem, 2006).
Values after ≈ are worked out from the molar mass of the structure shown.

Experiments:
Type in all cases: functional
JIYOYE = test: Cytotoxicity against human B cells by Jijoye assay; settings: read-out: LD50 (the source's name)
Streptococcus pneumoniae [1] = test: Antibacterial activity against quinolone-susceptible Streptococcus pneumoniae ATCC 6303
Procedure, shortened: (§1)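 MICs were determined by broth microdilution following the National Committee for Clinical Laboratory Standards method for aerobically growing bacteria.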

Haemophilus influenzae = test: Antibacterial activity against quinolone-susceptible Haemophilus influenzae 1435; procedure, shortened: as §1
Streptococcus pneumoniae [2] = test: Antibacterial activity against quinolone-resistant Streptococcus pneumoniae ATCC 7257
Procedure, shortened: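 MIC by broth microdilution following National Committee for Clinical Laboratory Standards methods for dilution susceptibility testing of aerobically growing bacteria, against the quinolone-resistant S. pneumoniae strain 7257.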

Streptococcus pneumoniae [3] = test: Inhibition on Streptococcus pneumoniae translation by uncoupled translation assay
Procedure, shortened: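 The assay was cell-free and translation-only (uncoupled), using S. pneumoniae material. Dried test compound was mixed with S30 extract, luciferase-encoding mRNA and a complete amino acid mix. The mix was incubated to allow translation, and the reaction was stopped with kanamycin. Luciferin reagent was then added, and read-out was by flash luminescence. Results are given as IC50.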

Streptococcus pneumoniae [4] = test: Inhibition on Streptococcus pneumoniae translation by transcription/translation coupled assay

Structure (SMILES) | CC50 (JIYOYE) [µg/mL] | MIC (Streptococcus pneumoniae [1]) [µg/mL] | MIC (Haemophilus influenzae) [µg/mL] | MIC (Streptococcus pneumoniae [2]) [µg/mL] | IC50 (Streptococcus pneumoniae [3]) [µM] | IC50 (Streptococcus pneumoniae [4]) [µM]
O=C(O)c1cnc2nc3c(cc2c1O)NC[C@@H]1CCCN31 | 18 (≈ 62.9 µM) | 16 (≈ 55.9 µM) | 8 (≈ 27.9 µM) | 8 (≈ 27.9 µM) | 10 | –
O=C(O)c1cn(C2CC2)c2nc3c(cc2c1=O)OC[C@@H]1CCCN31 | – | > 64 | – | 8 (≈ 24.4 µM) | > 100 | –
COc1ccc(Cn2cc(C(=O)O)c(=O)c3cc4c(nc32)N2CCC[C@H]2CO4)c(OC)c1 | 12 (≈ 27.4 µM) | > 64 | > 64 | 32 (≈ 73.2 µM) | 57 | –
CCN1CCOc2cc3c(O)c(C(=O)O)cnc3nc21 | > 100 | > 64 | 64 (≈ 233 µM) | 32 (≈ 116 µM) | 84 | –
O=C(O)c1cnc2nc3c(cc2c1O)OC[C@@H]1CCCN31 | > 100 | 4 (≈ 13.9 µM) | 2 (≈ 6.96 µM) | 1 (≈ 3.48 µM) | 5.2 | –
C[C@@H]1Oc2cc3c(O)c(C(=O)O)cnc3nc2N2CCC[C@@H]12 | > 100 | 8 (≈ 26.6 µM) | 32 (≈ 106 µM) | 4 (≈ 13.3 µM) | 8.7 | –
O=C(O)c1cnc2nc3c(cc2c1O)OC[C@@H]1CCN31 | > 100 | 16 (≈ 58.6 µM) | 8 (≈ 29.3 µM) | 2 (≈ 7.32 µM) | 7.5 | –
O=C(O)c1cnc2nc3c(cc2c1O)OC[C@H]1CCCN31 | > 100 | 8 (≈ 27.8 µM) | 4 (≈ 13.9 µM) | 1 (≈ 3.48 µM) | 10.5 | –
N[C@H]1C[C@H]2COc3cc4c(O)c(C(=O)O)cnc4nc3N2C1 | > 100 | > 64 | > 64 | > 64 | 2.7 | –
O=C(O)c1cnc2nc3c(cc2c1O)N(c1ccccc1)C[C@@H]1CCCN31 | > 100 | > 64 | > 64 | > 64 | 64 | –
C=CC[C@@H]1Oc2cc3c(O)c(C(=O)O)cnc3nc2N2CCC[C@@H]12 | > 100 | > 64 | 64 (≈ 196 µM) | 8 (≈ 24.4 µM) | 47 | –
C=CCC12CCCN1c1nc3ncc(C(=O)O)c(O)c3cc1OC2 (stereo unspecified) | > 100 | > 64 | > 64 | > 64 | > 300 | –
CC(=O)N1C[C@@H]2CCCN2c2nc3ncc(C(=O)O)c(O)c3cc21 | – | 16 (≈ 48.7 µM) | 4 (≈ 12.2 µM) | – | 7 | –
CC12CCCN1c1nc3ncc(C(=O)O)c(O)c3cc1OC2 (stereo unspecified) | > 100 | > 64 | 32 (≈ 106 µM) | 32 (≈ 106 µM) | 107 | –
O=C(O)c1cnc2nc3c(cc2c1O)NC(=O)[C@@H]1CCCN31 | > 100 | > 64 | > 64 | > 64 | 22 | –
O=C(O)c1cnc2nc(N3CCC[C@@H]3CO)c(F)cc2c1O | > 100 | > 64 | > 64 | > 64 | – | 75
COc1ccc(Cn2cc(C(=O)O)c(=O)c3cc4c(nc32)N2CCC[C@@H]2CO4)c(OC)c1 | 6 (≈ 13.7 µM) | > 64 | > 64 | 16 (≈ 36.6 µM) | 229 | –
O=C(O)c1cnc2nc3c(cc2c1O)OCCN3 | > 100 | > 64 | 32 (≈ 129 µM) | > 64 | 100 | –
CC(C)(C)n1cc(C(=O)O)c(=O)c2cc3c(nc21)N1CCC[C@H]1C(=O)N3 | > 100 | > 64 | > 32 | > 64 | > 200 | –
O=C(O)c1cnc2nc3c(cc2c1O)OCC1CCCCN31 (stereo unspecified) | > 100 | > 64 | 8 (≈ 26.6 µM) | 16 (≈ 53.1 µM) | 63 | –
O=C(O)c1cnc2nc(N3CCCC3)c(F)cc2c1O | > 100 | 16 (≈ 57.7 µM) | < 1 | 4 (≈ 14.4 µM) | – | –
O=C(O)c1cnc2cc(N3CCNCC3)c(F)cc2c1O | – | > 64 | – | > 64 | 141 | –
C[C@H]1Oc2cc3c(O)c(C(=O)O)cnc3nc2N2CCCC12 (single isomer, unassigned) | > 100 | 64 (≈ 212 µM) | 64 (≈ 212 µM) | 32 (≈ 106 µM) | 125 | –
C=CC[C@H]1Oc2cc3c(O)c(C(=O)O)cnc3nc2N2CCC[C@@H]12 | > 100 | > 64 | > 64 | > 64 | > 300 | –
CN1C[C@@H]2CCCN2c2nc3ncc(C(=O)O)c(O)c3cc21 | > 100 | 8 (≈ 26.6 µM) | 8 (≈ 26.6 µM) | 2 (≈ 6.66 µM) | 0.89 | –
O=C(O)c1cn(C2CC2)c2cc(N3CCNCC3)c(F)cc2c1=O [CIPROFLOXACIN] | – | 2 (≈ 6.04 µM) | – | 16 (≈ 48.3 µM) | 200 | –
CN1CCOc2cc3c(O)c(C(=O)O)cnc3nc21 | > 100 | > 64 | 32 (≈ 122 µM) | 32 (≈ 122 µM) | 70 | –
O=C(O)c1cnc2nc3c(cc2c1O)OC[C@@H]1C[C@@H](O)CN31 | > 100 | 64 (≈ 211 µM) | 16 (≈ 52.8 µM) | 16 (≈ 52.8 µM) | 6.9 | –
